Assay results from ChEMBL document CHEMBL4834436, “Discovery of the S1P2 Antagonist GLPG2938 (1-[2-Ethoxy-6-(trifluoromethyl)-4-pyridyl]-3-[[5-methyl-6-[1-methyl-3-(trifluoromethyl)pyrazol-4-yl]pyridazin-3-yl]methyl]urea), a Preclinical Candidate for the Treatment of Idiopathic Pulmonary Fibrosis” (J Med Chem, 2021).
Values after ≈ are worked out from the molar mass of the structure shown.

Legend:
[1] = biological target: T1, Sphingosine 1-phosphate receptor 2 (Homo sapiens, UniProt O95136); test: Antagonist activity at recombinant human S1P2 receptor expressed in CHO cells assessed as EC80 S1P-induced activation incubated for 4 hrs in presence of [35S]GTPgammaS by Topcount reader; assay type: functional, cell-based
T1 sequence (O95136 whole entry): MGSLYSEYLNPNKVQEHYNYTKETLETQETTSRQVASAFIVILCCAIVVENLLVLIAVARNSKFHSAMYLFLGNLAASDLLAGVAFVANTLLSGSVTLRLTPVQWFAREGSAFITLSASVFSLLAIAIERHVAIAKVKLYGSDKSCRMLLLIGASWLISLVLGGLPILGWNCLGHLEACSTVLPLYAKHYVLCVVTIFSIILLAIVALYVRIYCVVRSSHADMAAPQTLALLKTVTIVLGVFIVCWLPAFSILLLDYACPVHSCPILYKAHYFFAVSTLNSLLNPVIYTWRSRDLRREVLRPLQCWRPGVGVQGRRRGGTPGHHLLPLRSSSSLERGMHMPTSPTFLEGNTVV
In short: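 Membranes from stable lines overexpressing recombinant human S1P2, preincubated with PVT-WGA SPA beads, mixed with compound serial dilutions, [35S]GTPγS and S1P at EC80. Incubated 4 h at room temperature, centrifuged, scintillation counted. Antagonist mode; IC50 as geometric mean of ≥2 runs.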

[2] = biological target: T1, Sphingosine 1-phosphate receptor 2; test: Displacement of radio labeled-SIP from human recombinant S1P2 receptor expressed in CHO cell membranes […] by radioligand based competition binding assay; set-up: species or system Membrane
[3] = biological target: T1, Sphingosine 1-phosphate receptor 2; test: Agonist activity at human S1P2 receptor expressed in CHO cells assessed as calcium flux measured for 3 mins by fluorescence assay; assay type: functional, cell-based; conditions: read-out: IC50 (the source's name)
In short: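 CHO cells stably overexpressing human S1P2, seeded overnight at 37 °C/5% CO2, washed and starved 1 h in F-12 with 0.1% fatty-acid-free BSA, loaded with Fluo 8 dye with 5 mM probenecid. Compound added, fluorescence read 3 min; max/baseline ratio normalized to vehicle and S1P EC100. 10-point 1/3 dilutions from 23.3 μM final; EC50 derived; geometric mean of ≥2 runs.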

[4] = biological target: T1, Sphingosine 1-phosphate receptor 2; test: Antagonist activity at human S1P2 receptor expressed in CHO cells assessed as EC80 S1P-induced calcium flux measured for 3 mins by fluorescence assay; assay type: functional, cell-based
In short: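 Same dye-loaded, starved human S1P2-CHO cells; after agonist readout, 15 min at 37 °C, then stimulated with S1P at EC80, fluorescence read 3 min. Max/baseline ratio normalized to vehicle and S1P EC80. 10-point 1/3 dilutions from 20 μM final; IC50 derived; geometric mean of ≥2 runs.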

[5] = biological target: T1, Sphingosine 1-phosphate receptor 2; test: Antagonist activity at recombinant human S1P2 receptor in HFL1 cells assessed as inhibition of EC80 S1P-induced IL8 release measured as unbound concentration incubated for 16 to 24 hrs in presence of 2% HSA by ELISA; assay type: functional, cell-based; conditions: filed as antagonist, time 16-24 hrs
In short: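 IL8 IC50 from the 2% HSA condition converted to free IC50 = IC50 × fu,medium, where fu,medium is estimated from human plasma protein binding fraction unbound and the serum percentage used in the assay.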

[6] = Intrinsic clearance unbound in mouse liver microsomes at 1 uM […] by LC-MS/MS analysis; assay type: ADME, Microsome
[7] = biological target: T1, Sphingosine 1-phosphate receptor 2; test: Antagonist activity at recombinant human S1P2 receptor in HFL1 cells assessed as inhibition of EC80 S1P-induced IL8 release incubated for 16 to 24 hrs in absence of HSA by ELISA; assay type: functional, cell-based
In short: (§1)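 HFL-1 lung fibroblasts seeded in 96- or 384-well plates, then medium replaced by starvation medium with 1% heat-inactivated FBS, ±1.95% HSA (2% HSA condition), 16–24 h. 10-point 1/3 dilutions, 30 μM top final, 1 h, then S1P at EC80 (without HSA: 1 μM 96-well or 0.5 μM 384-well; with HSA: 5 or 2 μM).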

[8] = Intrinsic clearance unbound in human liver microsomes at 1 uM […] by LC-MS/MS analysis; assay type: ADME, Microsome
[9] = biological target: T1, Sphingosine 1-phosphate receptor 2; test: Antagonist activity at recombinant human S1P2 receptor in HFL1 cells assessed as inhibition of EC80 S1P-induced IL8 release incubated for 16 to 24 hrs in presence of 2% HSA by ELISA; assay type: functional, cell-based; in short: as §1
[10] = Clearance in Sprague-Dawley rat at 1 mg/kg, iv measured up to 24 hrs by LC-MS/MS analysis; assay type: ADME, organism-based; conditions: in vivo
In short: (§2)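 Male Sprague-Dawley rats (6–8 weeks), n = 3 per route; iv bolus 1 mg/kg in PEG200/water 60/40; gavage 5 or 10 mg/kg in PEG400/MC 0.5% after ≥12 h fast. Li-heparin plasma sampled to 24 h, LC-MS/MS, noncompartmental analysis. Plasma protein binding: 5 μM compound, 4 h incubation.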

[11] = Half life in beagle dog at 1 mg/kg, iv measured up to 24 hrs by LC-MS/MS analysis; assay type: ADME, organism-based, Canis lupus familiaris; conditions: in vivo
In short: (§3)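 Non-naive male Beagle dogs (n = 3) given 1 mg/kg iv as 10 min infusion; after 3-day washout, oral gavage 5 or 1 mg/kg in PEG400/MC 0.5% or MC 0.5% after ≥12 h fast. Jugular or cephalic blood into lithium heparin to 24 h; plasma analysed. Plasma protein binding: 5 μM compound, 4 h incubation.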

[12] = Half life in CD1 mouse at 1 mg/kg, iv measured up to 24 hrs by LC-MS/MS analysis; assay type: ADME, organism-based; conditions: in vivo
In short: (§4)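 Male CD1 mice, composite design, n = 6 per route; iv 1 mg/kg in PEG200/water 60/40, oral gavage 5 mg/kg in Tween 80/MC 0.5% or PEG400/MC 0.5% after ≥12 h fast. Li-heparin blood sampled to 24 h, plasma by LC-MS/MS; noncompartmental analysis. Plasma protein binding: 5 μM compound, 4 h incubation.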

CYP2C19 = CYP2C19 (Homo sapiens, UniProt P33261); test: Inhibition of recombinant CYP2C19 (unknown origin) at 10 uM; assay type: ADME
CYP2C19, sequence (P33261 whole entry): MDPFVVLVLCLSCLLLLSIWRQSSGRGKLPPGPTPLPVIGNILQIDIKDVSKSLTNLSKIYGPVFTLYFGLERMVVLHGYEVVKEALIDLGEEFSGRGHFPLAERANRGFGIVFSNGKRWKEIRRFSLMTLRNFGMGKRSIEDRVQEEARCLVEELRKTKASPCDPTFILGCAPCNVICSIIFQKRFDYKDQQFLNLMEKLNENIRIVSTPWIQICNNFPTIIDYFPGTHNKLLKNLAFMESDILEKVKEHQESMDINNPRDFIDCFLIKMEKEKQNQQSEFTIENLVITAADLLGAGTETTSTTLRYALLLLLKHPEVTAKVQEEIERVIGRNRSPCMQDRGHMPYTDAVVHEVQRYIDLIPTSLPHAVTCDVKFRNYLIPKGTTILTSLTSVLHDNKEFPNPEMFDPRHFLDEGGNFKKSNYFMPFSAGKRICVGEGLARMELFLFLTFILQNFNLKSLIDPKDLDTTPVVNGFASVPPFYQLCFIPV

[13] = Volume of distribution at steady state in CD1 mouse at 1 mg/kg, iv measured up to 24 hrs by LC-MS/MS analysis; assay type: ADME, organism-based; conditions: in vivo, read-out: Vdss; in short: as §4
[14] = Oral bioavailability in Sprague-Dawley rat at 5 mg/kg measured up to 24 hrs by LC-MS/MS analysis; assay type: ADME, organism-based; conditions: in vivo; in short: as §2
[15] = Volume of distribution at steady state in Sprague-Dawley rat at 1 mg/kg, iv measured up to 24 hrs by LC-MS/MS analysis; assay type: ADME, organism-based; conditions: in vivo, read-out: Vdss; in short: as §2
[16] = Plasma protein binding CD1 mouse plasma at 5 uM incubated for 4 hrs; assay type: ADME, cell-free; conditions: read-out: PPB (converted); in short: as §4
[17] = Clearance in CD1 mouse at 1 mg/kg, iv measured up to 24 hrs by LC-MS/MS analysis; assay type: ADME, organism-based; conditions: in vivo; in short: as §4
[18] = Plasma protein binding beagle dog plasma at 5 uM incubated for 4 hrs; assay type: ADME, cell-free, Canis lupus familiaris; conditions: read-out: PPB (converted); in short: as §3
[19] = Half life in Sprague-Dawley rat at 1 mg/kg, iv measured up to 24 hrs by LC-MS/MS analysis; assay type: ADME, organism-based; conditions: in vivo; in short: as §2
[20] = Plasma protein binding Sprague-Dawley rat plasma at 5 uM incubated for 4 hrs; assay type: ADME, cell-free; conditions: read-out: PPB (converted); in short: as §2
[21] = Oral bioavailability in beagle dog at 5 mg/kg measured up to 24 hrs by LC-MS/MS analysis; assay type: ADME, organism-based, Canis lupus familiaris; conditions: in vivo; in short: as §3
[22] = Thermodynamic solubility in FaSSIF; assay type: physicochemical; conditions: read-out: Therm_solubility
[23] = Volume of distribution at steady state in beagle dog at 1 mg/kg, iv measured up to 24 hrs by LC-MS/MS analysis; assay type: ADME, organism-based, Canis lupus familiaris; conditions: in vivo, read-out: Vdss; in short: as §3
[24] = Thermodynamic solubility in FaSSGF at pH 1.6; assay type: physicochemical; conditions: read-out: Therm_solubility
[25] = Oral bioavailability in CD1 mouse at 5 mg/kg measured up to 24 hrs by LC-MS/MS analysis; assay type: ADME, organism-based; conditions: in vivo; in short: as §4
CYP2C9 = CYP2C9 (Homo sapiens, UniProt P11712); test: Inhibition of recombinant CYP2C9 (unknown origin) at 10 uM; assay type: ADME
CYP2C9, sequence (P11712 whole entry): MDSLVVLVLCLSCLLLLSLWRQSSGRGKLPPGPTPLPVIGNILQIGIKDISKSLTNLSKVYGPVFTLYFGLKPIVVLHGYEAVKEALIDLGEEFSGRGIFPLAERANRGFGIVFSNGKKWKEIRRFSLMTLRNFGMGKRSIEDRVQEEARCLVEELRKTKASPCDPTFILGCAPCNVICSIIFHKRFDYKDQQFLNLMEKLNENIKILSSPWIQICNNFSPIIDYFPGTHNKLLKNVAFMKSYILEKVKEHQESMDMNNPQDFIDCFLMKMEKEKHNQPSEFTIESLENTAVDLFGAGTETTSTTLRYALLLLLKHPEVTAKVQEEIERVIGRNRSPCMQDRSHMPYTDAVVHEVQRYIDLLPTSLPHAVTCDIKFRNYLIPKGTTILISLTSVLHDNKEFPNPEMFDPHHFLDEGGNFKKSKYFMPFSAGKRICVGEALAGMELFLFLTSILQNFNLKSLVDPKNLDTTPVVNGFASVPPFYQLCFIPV

[26] = Clearance in beagle dog at 1 mg/kg, iv measured up to 24 hrs by LC-MS/MS analysis; assay type: ADME, organism-based, Canis lupus familiaris; conditions: in vivo; in short: as §3
CYP3A4 = CYP3A4 (Homo sapiens, UniProt P08684); test: Inhibition of recombinant CYP3A4 (unknown origin) at 10 uM; assay type: ADME
CYP3A4, sequence (P08684 whole entry): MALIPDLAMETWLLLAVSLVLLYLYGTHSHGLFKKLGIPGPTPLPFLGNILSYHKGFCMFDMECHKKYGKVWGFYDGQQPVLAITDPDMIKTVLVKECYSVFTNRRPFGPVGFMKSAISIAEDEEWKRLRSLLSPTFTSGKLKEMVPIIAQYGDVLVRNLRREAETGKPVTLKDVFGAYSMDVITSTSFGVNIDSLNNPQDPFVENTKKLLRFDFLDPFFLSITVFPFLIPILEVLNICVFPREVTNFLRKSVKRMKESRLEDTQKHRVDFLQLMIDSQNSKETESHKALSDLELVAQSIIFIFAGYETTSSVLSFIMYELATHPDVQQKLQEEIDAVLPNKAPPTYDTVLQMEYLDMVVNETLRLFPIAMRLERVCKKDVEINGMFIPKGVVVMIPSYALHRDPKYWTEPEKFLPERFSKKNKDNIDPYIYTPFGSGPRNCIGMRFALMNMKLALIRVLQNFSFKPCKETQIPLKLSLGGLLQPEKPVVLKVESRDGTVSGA

Row | Compound | IC50 [1] [µM] | IC50 [4] [µM] | fIC50 [5] [nM] | CL free [6] [mL/min/kg] | IC50 [7] [µM] | CL free [8] [mL/min/kg] | IC50 [9] [µM] | other results
1 | CCOc1nc(C)cc(NC(=O)NCc2cc(C)c(-c3cn(C)nc3C(F)(F)F)nn2)c1Cl | 26 | 8.7 | 0.55 | 250 | 0.026 | < 25 | 0.049 | 
2 | Cc1cc(CNC(=O)Nc2cc(Cl)nc(OCC(F)F)c2)nnc1-c1cn(C)nc1C(F)(F)F | 36 | 7.2 | 1.3 | < 167 | 0.036 | < 50 | 0.071 | 
3 | CCOc1cc(NC(=O)NCc2cc(C)c(-c3cn(C)nc3C(F)(F)F)nn2)cc(C)n1 | 242 | 54 | 15 | < 58.3 | 0.242 | < 15 | 0.194 | 
4 | COCCOc1cc(NC(=O)NCc2cc(C)c(-c3cn(C)nc3C(F)(F)F)nn2)cc(Cl)n1 | 640 | 412 |  | 317 | 0.64 | < 23.3 | 3.22 | 
5 | Cc1cc(CNC(=O)Nc2cc(OCC(O)CO)nc(C(F)(F)F)c2)nnc1-c1cn(C)nc1C(F)(F)F (stereo not drawn) | > 11000 | > 6.61 |  | < 76.7 | > 11 | 31.7 | > 10 | 

These reach a lower IC50 [1]. Values come first.

Row | IC50 [1] [µM] | IC50 [4] [µM] | fIC50 [5] [nM] | CL free [6] [mL/min/kg] | IC50 [7] [µM] | CL free [8] [mL/min/kg] | IC50 [9] [µM] | Compound | other results
6 | 3.4 | 2.6 |  |  |  |  |  | Cc1cc(NNC(=O)Nc2cc(Cl)nc(Cl)c2)ncc1-c1cnn(C)c1 | IC50 [2]: 1.2 µM; EC50 [3]: > 23 µM
7 | 20 | 7.7 | 1 | < 383 | 0.02 | < 43.3 | 0.045 | CCOc1cc(NC(=O)NCc2cc(C)c(-c3cn(C)nc3C(F)(F)F)nn2)cc(Cl)n1 | clearance [10]: 4.17 mL/min/kg; half-life [11]: 3.1 h; half-life [12]: 0.55 h; inhibition at 10 µM (CYP2C19): 61%; Vd [13]: 0.49 L/kg; bioavailability [14]: 10%; Vd [15]: 0.38 L/kg; fraction unbound at 4 h, 5 µM [16]: 0.002; clearance [17]: 10.3 mL/min/kg; fraction unbound at 4 h, 5 µM [18]: 0.016; half-life [19]: 1.1 h; fraction unbound at 4 h, 5 µM [20]: 0.001; bioavailability [21]: 30%; solubility thermodynamic [22]: 36 µg/mL (≈ 76.6 µM); Vd [23]: 2.1 L/kg; solubility thermodynamic [24]: 5 µg/mL (≈ 10.6 µM); bioavailability [25]: 20%; inhibition at 10 µM (CYP2C9): 58%; clearance [26]: 7.83 mL/min/kg; inhibition at 10 µM (CYP3A4): 23%
8 | 0.8 | > 1.4 |  |  |  |  |  | Cc1cc(NNC(=O)Nc2cc(Cl)nc(Cl)c2)ncc1-c1cn(C)nc1C | IC50 [2]: 0.19 µM; EC50 [3]: > 23 µM
